Experimental data collected from several papers.
Protocols differ between the studies behind these lines. Converted amounts (≈) assume the structure as drawn.
Organism: Salmonella enterica

| SMILES | observed | technique | strain | time | pH | quantity | result |
| --- | --- | --- | --- | --- | --- | --- | --- |
| [H]/N=C(/N)N[C@H]1[C@H](O)[C@@H](O)[C@H](O[C@@H]2O[C@@H](C)[C@](O)(C=O)[C@H]2O[C@@H]2O[C@@H](CO)[C@H](O)[C@@H](O)[C@@H]2NC)[C@@H](N/C(N)=N\[H])[C@@H]1O | microbial growth | – | TYPHI | – | – | IC50 | 8.1 µM |
| CO/N=C(\C(=O)N[C@@H]1C(=O)N2C(C(=O)O)=C(CSC(=O)c3ccco3)CS[C@H]12)c1csc(N)n1 | microbial growth | – | CHOLERAESUIS | 20 h | pH 7 | MIC | 1 µg/mL |
| CCCCCCCCCCCC(=O)OC[C@H]1O[C@@H](n2cc(C)c(=O)[nH]c2=O)C[C@@H]1O | microbial killing | broth dilution | TYPHI | – | – | MBC | 8 µg/mL (≈ 18.8 µM) |
| COc1cc(Cc2cnc(N)nc2N)cc(OC)c1OC | microbial growth | – | CHOLERAESUIS | 20 h | pH 5.5 | MIC | 0.5 µg/mL |
| O=C1NN=C(N=Cc2ccccc2O)C1=NNn1c(-c2ccccc2)nc2ccccc2c1=O | microbial growth | broth dilution | PARATYPHI | 24 h | – | MIC | 55.4 µM |
| CCn1cc(C(=O)O)c(=O)c2ccc(C)nc21 | microbial growth | – | CHOLERAESUIS | 20 h | pH 7.2 | MIC | 4 µg/mL |
| CO[C@H]1O[C@H](COC(c2ccccc2)(c2ccccc2)c2ccccc2)[C@@H](OC(=O)c2ccc(C(C)(C)C)cc2)[C@H](OC(=O)c2ccc(C(C)(C)C)cc2)[C@H]1OC(=O)c1ccc(C(C)(C)C)cc1 | microbial killing | broth dilution | TYPHI | – | – | MBC | 16 µg/mL (≈ 17.4 µM) |
| CC1=NN(CNc2ccccc2)C(=O)C1=NNn1c(-c2ccccc2)nc2ccccc2c1=O | microbial growth | broth dilution | PARATYPHI | 24 h | – | MIC | 221 µM |
| CCCCCCCCCCCC(=O)OC[C@H]1O[C@@H](n2cc(C)c(=O)[nH]c2=O)C[C@@H]1OC(=O)c1ccc(C(C)(C)C)cc1 | microbial killing | broth dilution | TYPHI | – | – | MBC | 16 µg/mL (≈ 27.4 µM) |
| CO[C@H]1/C=C/O[C@@]2(C)Oc3c(C)c(O)c4c(O)c(c(/C=N/N5CCN(C)CC5)c(O)c4c3C2=O)NC(=O)/C(C)=C\C=C\[C@H](C)[C@H](O)[C@@H](C)[C@@H](O)[C@@H](C)[C@H](OC(C)=O)[C@@H]1C | microbial growth | – | TYPHI | – | – | IC50 | 0.12 µM |
| CC1=NN(CNc2c(O)c(S(=O)(=O)O)cc3ccccc23)C(=O)C1=NNn1c(-c2ccccc2)nc2ccccc2c1=O | microbial growth | broth dilution | PARATYPHI | 24 h | – | MIC | 83.7 µM |
